The values that follow come from ChEMBL document CHEMBL2417491, “Design, synthesis and biological evaluation of aryl pyrimidine derivatives as potential leishmanicidal agents” (Bioorg Med Chem Lett, 2013).

For orientation: IC50 means the midpoint of a concentration-inhibition curve. What is called CC50 is the concentration giving 50% cytotoxicity. By inhibition in vivo is commonly meant the percentage by which the read-out fell short of the control. As a reminder, the inhibition is how much of the control response was suppressed.

Active and inactive are the calls of the source. No cut-off for these calls is given here.

For one data set, the system named is Syrian golden hamster. Description: Toxicity in golden hamster at 50 mg/kg, ip. Also on record: dose 50 mg/kg, route intraperitoneal. The following applies: in vivo. Format: organism-based, Mesocricetus auratus.
Data set [1] concerns Leishmania donovani. Kind of data set: Antileishmanial activity against Leishmania donovani amastigotes infected in mouse J774A1 cells after 72 hrs by luciferase reporter gene assay. It counts as functional, organism-based. To be noted: J774.A1, 72 h. Summed up:
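Macrophage cells were seeded at 4 × 10³ per well, held 24 h in a CO₂ incubator, and then infected with 4 × 10⁴ promastigotes, which transform into intracellular amastigotes. Compounds were added at 0.62–40 and incubated 72 h. Read-out was luminescence after Steady-Glo addition, with inhibition derived against untreated controls. IC₅₀ is the mean of two independent experiments.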
Background: A reporter such as luciferase makes a cellular process visible.

Data set [2] is described as follows: Cytotoxicity against African green monkey Vero cells after 72 hrs by MTT assay. Format: cell-based. To be noted: chlorocebus sabaeus. The method, boiled down: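 Monkey kidney Vero cells were exposed to compounds for 72 h. Viable cells were detected with MTT, and CC₅₀ was estimated by the Huber & Koella method. Values are the mean of two independent experiments.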
For orientation: Tetrazolium assays rely on reduction of a dye to a coloured formazan, in cell work by metabolically active cells.

In data set [3] the test system is Leishmania donovani. Description: Antileishmanial activity against Leishmania donovani infected in golden hamster assessed as inhibition of parasite multiplication at 50 mg/kg, ip for 5 days measured after 7 days by Giemsa staining-based assay. Format: functional. To be noted: for inhibition in vivo at 50 mg/kg: route intraperitoneal. The method, boiled down:
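Hamsters infected with L. donovani received test compounds at 50 mg/kg/day ip for 5 days, starting after the infection was established. Parasite burden was determined by Giemsa staining. Efficacy was expressed as percent inhibition, comparing treated animals, untreated animals and the initial count in treated animals.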

Data set [4] in a line: (§1) Selectivity index, ratio of CC50 for African green monkey Vero cells to IC50 for Leishmania donovani amastigotes. It counts as functional. Summed up:
(§2)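 Calculated as CC₅₀ on Vero cells divided by IC₅₀ on L. donovani intramacrophage amastigotes. Both values come from 72 h assays: MTT for Vero cells and a luciferase reporter for amastigotes.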

The nature of data set [5]: Cytotoxicity against mouse J774A1 cells after 72 hrs. Format: cell-based. The following applies: j774.a1, 72 h.
Data set [6] has as its system Leishmania donovani. Kind of data set: Antileishmanial activity against Leishmania donovani infected in golden hamster assessed as inhibition of parasite multiplication at 40 mg/kg, ip for 5 days measured after 7 days by Giemsa staining-based assay. Set-up: dose 40 mg/kg. It counts as functional, organism-based. Summed up: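 Reference-drug arm in the L. donovani-infected hamster model, dosed at 40 mg/kg ip daily for 5 days. After the infection was established, parasite burden was assessed by Giemsa staining. Percent inhibition came from comparing treated with untreated animals and with the initial count in treated animals.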

A further data set concerns Vero. Described as §1. Format: functional. The method, boiled down:
as §2

Data set [7] has as its system Leishmania donovani. Description: Antileishmanial activity against Leishmania donovani infected in golden hamster assessed as inhibition of parasite multiplication at 30 mg/kg, po for 5 days measured after 7 days by Giemsa staining-based assay. It counts as functional.

For the molecule `COc1cc(/C=C/c2cc(SC)nc(N)n2)ccc1O`, the Activity entry in the data set with Syrian golden hamster is listed as “Non-toxic”.

On to `COc1ccc(Nc2cc(/C=C/c3ccc(OCc4ccccc4)cc3)nc(N)n2)cc1`, for which, in the data set on Leishmania donovani [1], half-maximal inhibition (IC50) required 0.5 µM. For the same molecule, the Activity result in the data set on Syrian golden hamster was “Non-toxic”. The molecule further came in with a CC50 at 72 h in [2] of 57.8 µM. Besides, the inhibition in vivo at 50 mg/kg with Leishmania donovani [3] was determined as 78.1%. In addition, in [4], the “Ratio CC50/IC50” value was 116.

Regarding `CSc1cc(/C=C/c2ccc(OCc3ccccc3)cc2)nc(N)n1`, the Activity entry (in [5]; in the data set on Syrian golden hamster) was “Non-toxic” throughout. This molecule returned an IC50 in the data set on Leishmania donovani [1] of 2 µM. The molecule also gave a CC50 at 72 h in data set [2] of 376 µM. The inhibition in vivo at 50 mg/kg in the data set on Leishmania donovani [3] was 88.4%. In data set [4], the “Ratio CC50/IC50” value came to 188.

Regarding `CSc1cc(/C=C/c2ccc(OC3CCCCO3)cc2)nc(N)n1` (stereo not given), the IC50 with Leishmania donovani [1] turned out to be 3.6 µM. Besides, the Activity entry in the data set with Syrian golden hamster was “Non-toxic”. Also, the CC50 at 72 h in data set [2] is 122 µM. Besides, the inhibition in vivo at 50 mg/kg in the data set on Leishmania donovani [3] worked out at 54.4%. The “Ratio CC50/IC50” value in [4] was 34.

In the data set on Leishmania donovani [1], `CSc1cc(/C=C/c2ccc(OS(=O)(=O)[O-])cc2)nc(N)n1.[Na+]` came in with an IC50 of 6.3 µM. Moreover, in the data set on Syrian golden hamster, the Activity entry was “Non-toxic”. Also, the midpoint of cytotoxicity in data set [2], the CC50 at 72 h, lay at 301 µM. For the same molecule, the inhibition in vivo at 50 mg/kg with Leishmania donovani [3] came out at 55.1%. In addition, in data set [4], the “Ratio CC50/IC50” value was 48.

Turning to `COc1ccc(/C=C/c2cc(SC)nc(N)n2)cc1`, inhibition with Leishmania donovani [1] was half-maximal at 9.1 µM (IC50). In addition, the Activity result in the data set with Syrian golden hamster is on record as “Non-toxic”. Besides, in data set [2], half-maximal cytotoxicity (CC50 at 72 h) was put at 250 µM. Also, in the data set on Leishmania donovani [3], the inhibition in vivo at 50 mg/kg was 54.4%. The “Ratio CC50/IC50” value in [4] turned out to be 27.

As for Sodium stibogluconate, the inhibition in the data set with Leishmania donovani [6] stood at 88.5%. Besides, the Ratio CC50/IC50 in the data set on Vero is over 7.

As to `CCCCCCCCCCCCCCCCOP(=O)([O-])OCC[N+](C)(C)C` [MILTEFOSINE], the inhibition in vivo at 30 mg/kg in the data set with Leishmania donovani [7] came out at 98.1%. In addition, the “Ratio CC50/IC50” value in data set [4] came to 4.

Turning to `CCOc1cc(/C=C/c2cc(SC)nc(N)n2)ccc1OC1CCCCO1` (stereo not given), in the data set on Leishmania donovani [1], the midpoint of inhibition, the IC50, lay at 12.9 µM. Further, the Activity entry with Syrian golden hamster is “Non-toxic”. The molecule also gave a CC50 at 72 h in data set [2] of 248 µM. Besides, the inhibition in vivo at 50 mg/kg with Leishmania donovani [3] was found to be 33.5%. In addition, in data set [4], the “Ratio CC50/IC50” value is 19.

As to `COc1ccc(Nc2cc(/C=C/c3ccc(OC4CCCCO4)cc3)nc(N)n2)cc1` (stereo not given), the IC50 with Leishmania donovani [1] amounted to 2.7 µM. Also, the Activity result in the data set with Syrian golden hamster is given as “Non-toxic”. In data set [2], this molecule registered a CC50 at 72 h of 345 µM. Further, the inhibition in vivo at 50 mg/kg in the data set with Leishmania donovani [3] was found to be 78.2%. Besides, the “Ratio CC50/IC50” value in data set [4] stood at 128.

Turning to `CSc1cc(/C=C/c2ccc(O)cc2)nc(N)n1`, the Activity result in the data set with Syrian golden hamster is on record as “Non-toxic”.

In the data set with Leishmania donovani [1], `COc1ccc(/C=C/c2cc(SC)nc(N)n2)cc1OC` displayed a 50% inhibitory concentration (IC50) of 2 µM. For the same molecule, the Activity result in the data set on Syrian golden hamster was “Non-toxic”. Further, the midpoint of cytotoxicity in data set [2], the CC50 at 72 h, lay at 125 µM. Also, in the data set with Leishmania donovani [3], the inhibition in vivo at 50 mg/kg amounted to 47.1%. In addition, in data set [4], the “Ratio CC50/IC50” value was determined as 62.

For the molecule `COc1cc(/C=C/c2cc(SC)nc(N)n2)cc(OC)c1OC`, the IC50 in the data set with Leishmania donovani [1] was over 40 µM. Moreover, in the data set on Syrian golden hamster, the Activity result was “Non-toxic”. Also, in the data set with Leishmania donovani [3], the inhibition result is “inactive”.
